From ChEMBL document CHEMBL1671680, “Pradimicin S, a highly soluble nonpeptidic small-size carbohydrate-binding antibiotic, is an anti-HIV drug lead for both microbicidal and systemic use” (Antimicrob Agents Chemother, 2010)
The source made the active and inactive calls. The calls are words filed in the database; no cut-off is given here.

Tests used:
[1] = Cytotoxicity against human thymidine kinase-negative OST cells after 3 to 4 days; type: cell-based
[2] = tested on: Human immunodeficiency virus 1; experiment: Binding affinity to HIV-1 HXB2 gp41 assessed as association rate constant after 6 mins by SPR analysis in presence of 10 mM CaCl2
[3] = tested on: PBMC; experiment: Immunostimulatory activity against human PBMC assessed as IL-13 production at 21 uM after 72 hrs; type: functional, cell-based
Outline: (§1)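 Unstimulated PBMCs and PHA-blasts from three donors, in three independent experiments, cultured with test compound at 20 μg/ml (21 or 22 μM). Supernatants collected after 72 h. The cytokine profile was read on a Bio-Plex 27-plex human cytokine bead immunoassay, using beads coupled to cytokine-specific monoclonal antibodies and run per the kit instructions.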

[4] = tested on: PBMC; experiment: Immunostimulatory activity against human PBMC assessed as GM-CSF production at 21 uM after 72 hrs; type: functional, cell-based
Outline: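 PBMCs and PHA blasts from three donors (three independent experiments) cultured with 21 μM compound; supernatants collected at 72 h; cytokines quantified with the Bio-Plex human 27-plex bead immunoassay.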

[5] = tested on: PBMC; experiment: Immunostimulatory activity against human PBMC assessed as IP-10 production at 21 uM after 72 hrs; type: functional, cell-based; outline: as §1
[6] = tested on: PBMC; experiment: Immunostimulatory activity against human PBMC assessed as MIP-1alpha production at 21 uM after 72 hrs; type: functional, cell-based; outline: as §1
[7] = tested on: PBMC; experiment: Immunostimulatory activity against human PBMC assessed as MIP-1beta production at 21 uM after 72 hrs; type: functional, cell-based; outline: as §1
[8] = tested on: PBMC; experiment: Immunostimulatory activity against human PBMC assessed as PDGF production at 21 uM after 72 hrs; type: functional, cell-based; outline: as §1
[9] = tested on: PBMC; experiment: Immunostimulatory activity against human PBMC assessed as VEGF production at 21 uM after 72 hrs; type: functional, cell-based; outline: as §1
[10] = tested on: PBMC; experiment: Immunostimulatory activity against human PBMC assessed as IL-1ra production at 22 uM after 72 hrs; type: functional, cell-based; outline: as §1
[11] = tested on: PBMC; experiment: Immunostimulatory activity against human PBMC assessed as IL-15 production at 22 uM after 72 hrs; type: functional, cell-based; outline: as §1
[12] = tested on: PBMC; experiment: Immunostimulatory activity against human PBMC assessed as IP-10 production at 22 uM after 72 hrs; type: functional, cell-based; outline: as §1
[13] = tested on: PBMC; experiment: Immunostimulatory activity against human PBMC assessed as MCP-1 production at 22 uM after 72 hrs; type: functional, cell-based; outline: as §1
[14] = tested on: PBMC; experiment: Immunostimulatory activity against human PBMC assessed as RANTES production at 22 uM after 72 hrs; type: functional, cell-based; outline: as §1
[15] = tested on: PBMC; experiment: Immunostimulatory activity against human PBMC assessed as suppression of G-CSF production at 21 uM after 72 hrs; type: functional; outline: as §1
[16] = tested on: PBMC; experiment: Immunostimulatory activity against human PBMC assessed as suppression of PDGF production at 21 uM after 72 hrs; type: functional; outline: as §1
[17] = tested on: PBMC; experiment: Immunostimulatory activity against human PBMC assessed as suppression of IL-2 production at 22 uM after 72 hrs; type: functional; outline: as §1
[18] = tested on: PBMC; experiment: Immunostimulatory activity against human PBMC assessed as suppression of RANTES production at 22 uM after 72 hrs; type: functional
[19] = tested on: Human immunodeficiency virus 1; experiment: Antiviral activity against HIV-1 3B infected in human HUT78 cells assessed as prevention of syncytium formation between persistently HIV-1 3B-infected HUT-78 cells and uninfected SupT1 cells compound preexposed at pH 4 after 3 to 4 days by ELISA; type: functional, organism-based; settings: SUP-T1
[20] = tested on: Human immunodeficiency virus 1; experiment: Antiviral activity against R5 tropic HIV-1 clade G isolate BCF-DIOUM infected in human PBMC assessed as inhibition of viral replication […] by ELISA; type: functional, organism-based; settings: Human immunodeficiency virus 1, clade G isolate BCF-DIOUM
Outline: (§2)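 PBMCs from healthy donors were stimulated with PHA (2 μg/ml) for 3 days, then seeded at 0.5 × 10^6 cells/well in RPMI 1640 with 10% FCS, IL-2 (25 U/ml) and compound. Virus was added at a final 250 pg p24/ml. Supernatant was taken at day 12 for p24 antigen ELISA.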

[21] = tested on: Human immunodeficiency virus 1; experiment: Antiviral activity against X4 tropic HIV-1 Bal infected in human PBMC assessed as inhibition of viral replication […] by ELISA; type: functional, organism-based; settings: Human immunodeficiency virus 1, Bal; outline: as §2
[22] = tested on: Human immunodeficiency virus 2; experiment: Antiviral activity against X4 tropic HIV-2 BV-5061 W infected in human PBMC assessed as inhibition of viral replication […] by ELISA; type: functional, organism-based; settings: Human immunodeficiency virus 2, BV-5061
Outline: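 PHA-stimulated (2 μg/ml, 3 days) donor PBMC blasts seeded at 0.5 × 10^6 cells/well with compound dilutions in RPMI 1640 + 10% FCS + IL-2 (25 U/ml); virus added at 250 pg p24 or p27/ml final; supernatant p24 (HIV-1) or p27 (HIV-2) antigen measured by ELISA at day 12; EC50 from antigen reduction.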

[23] = tested on: Human immunodeficiency virus 1; experiment: Ratio of EC90 to EC50 for R5 tropic HIV-1 clade A isolate UG273 infected in human PBMC; type: functional
Outline: (§3)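 PBMCs from healthy donors were PHA-stimulated (2 μg/ml, 3 days, 37°C), then seeded at 0.5 × 10^6 per well with compound dilutions in RPMI 1640 with 10% FCS and IL-2 (25 U/ml). Virus was added at 250 pg p24 or p27/ml final. On day 12, supernatant HIV-1 p24 or HIV-2 p27 was measured by ELISA, giving EC50 and EC90.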

[24] = tested on: Human immunodeficiency virus 1; experiment: Ratio of EC90 to EC50 for X4 tropic HIV-1 clade D isolate UG270 infected in human PBMC; type: functional; outline: as §3
[25] = tested on: Human immunodeficiency virus 1; experiment: Ratio of EC90 to EC50 for X4 tropic HIV-1 3B infected in human PBMC; type: functional; outline: as §3
[26] = tested on: Human immunodeficiency virus 1; experiment: Antiviral activity against HIV-1 3B infected in human MT4 cells assessed as inhibition of virus-induced cytopathicity after 7 days by trypan blue staining; type: functional, organism-based; settings: Human immunodeficiency virus 1, 3B, MT4, 168 h
[27] = tested on: Human immunodeficiency virus 2; experiment: Antiviral activity against HIV-2 ROD infected in human MT4 cells assessed as inhibition of virus-induced cytopathicity after 7 days by trypan blue staining; type: functional, organism-based; settings: Human immunodeficiency virus 2, ISOLATE ROD, MT4, 168 h
[28] = tested on: Human immunodeficiency virus 2; experiment: Ratio of EC90 to EC50 for X4 tropic HIV-2 BV-5061 W infected in human PBMC
[29] = tested on: Human immunodeficiency virus 1; experiment: Antiviral activity against R5 tropic HIV-1 clade F isolate BZ163 infected in human PBMC assessed as inhibition of viral replication after 12 days by ELISA; settings: Human immunodeficiency virus 1, clade F isolate BZ163, 12 days
[30] = tested on: Human immunodeficiency virus 1; experiment: Antiviral activity against X4 tropic HIV-1 clade D isolate UG270 infected in human PBMC assessed as inhibition of viral replication after 12 days by ELISA; settings: Human immunodeficiency virus 1, clade D isolate UG270, 12 days

| Compound | CC50 [1] | Ka [2] | Activity [3] | Activity [4] | Activity [5] | Activity [6] | Activity [7] | Activity [8] | Activity [9] | Activity [10] | Activity [11] | Activity [12] | Activity [13] | Activity [14] | fold change (FC) [15] | fold change (FC) [16] | fold change (FC) [17] | fold change (FC) [18] | Activity [19] | EC50 [20] | also measured |
| --- | --- | --- | --- | --- | --- | --- | --- | --- | --- | --- | --- | --- | --- | --- | --- | --- | --- | --- | --- | --- | --- |
| CN[C@@H]1[C@H](O[C@@H]2OC[C@@H](O)[C@H](O)[C@H]2O)[C@@H](O)[C@H](O[C@H]2c3cc(C)c(C(=O)N[C@H](C)C(=O)O)c(O)c3-c3c(cc4c(c3O)C(=O)c3cc(OC)cc(O)c3C4=O)[C@@H]2O)O[C@@H]1C [PRADIMICIN A] | > 50 µM | 1.96 ×10³ /M/s | inactive | inactive | inactive | inactive | inactive | inactive | inactive | inactive | inactive | inactive | inactive | inactive | 2 | 2 | 4 | 4 | Active | 6.7 µM | EC50 [21]: 2.2 µM; EC50 [22]: 4.3 µM; Ratio [23]: 2; Ratio [24]: 2; Ratio [25]: 2; EC50 [26]: 5.2 µM; EC50 [27]: 5 µM; Ratio [28]: 2; EC50 [29]: 8 µM; EC50 [30]: 3 µM |
| CN[C@@H]1[C@H](O[C@@H]2O[C@H](CO)[C@@H](O)[C@H](OS(=O)(=O)O)[C@H]2O)[C@@H](O)[C@H](O[C@H]2c3cc(C)c(C(=O)N[C@H](C)C(=O)O)c(O)c3-c3c(cc4c(c3O)C(=O)c3cc(OC)cc(O)c3C4=O)[C@@H]2O)O[C@@H]1C [PRADIMICIN S] | > 230 µM | 2.73 ×10³ /M/s | inactive | inactive | inactive | inactive | inactive | inactive | inactive | inactive | inactive | inactive | inactive | inactive | 2 | 2 | 4 | 4 | Active | 17 µM | EC50 [21]: 5.3 µM; EC50 [22]: 3.1 µM; Ratio [23]: 2; Ratio [24]: 2; Ratio [25]: 2; EC50 [26]: 5 µM; EC50 [27]: 4.7 µM; Ratio [28]: 2; EC50 [29]: 17 µM; EC50 [30]: 18 µM |
